According to ChEMBL document CHEMBL4033793, “Potent and Selective Inhibitors of Human Sirtuin 5” (J Med Chem, 2018):
Starred links: 1 amine or outer side, 2 acyl side, 3 side chain; linkers in the order of their positions; H or OH if unused. Residues, ends and D or L forms follow the SMILES beside them. *: point of attachment. X2 = O=C(CCCC[C@@H]1SC[C@@H]2NC(=O)N[C@@H]21)NCCCOCCOCCOCCCN*; X65 = O=C(O)[C@H](CC(=O)*)SCc1cccc([N+](=O)[O-])c1; X71 = O=C(O)[C@@H](CC(=O)*)SCc1cccc(C(F)(F)F)c1; X62 = Cc1cc(C)c(CS[C@@H](CC(=O)*)C(=O)O)c(C)c1; X56 = Cc1cc(C)c(CS[C@H](CC(=O)*)C(=O)O)c(C)c1; X63 = O=C(O)[C@@H](CC(=O)*)SCc1ccc(Cl)c(Cl)c1; X72 = O=C(O)[C@@H](CC(=O)*)SCc1cccc2ccccc12; X74 = O=C(O)[C@@H](CC(=O)*)SCc1ccc(Cl)cc1Cl; X55 = O=C(O)[C@@H](CC(=O)*)Sc1ccc(Cl)cc1Cl; X58 = O=C(O)[C@@H](CC(=O)*)Sc1cccc(Cl)c1Cl; X59 = O=C(O)[C@@H](CC(=O)*)SCc1ccc(Cl)cc1; X64 = O=C(O)[C@H](CC(=O)*)Sc1c(Cl)cccc1Cl; X66 = COc1ccc(CS[C@@H](CC(=O)*)C(=O)O)cc1; X57 = O=C(O)[C@@H](CC(=O)*)Sc1ccc(Cl)cc1; X61 = O=C(O)[C@@H](CC(=O)*)Sc1cccc(Cl)c1; X68 = Cc1ccc(S[C@H](CC(=O)*)C(=O)O)cc1C; X70 = O=C(O)[C@H](CC(=O)*)Sc1cccc(Cl)c1; X73 = O=C(O)[C@H](CC(=O)*)SCc1ccccc1Cl; X60 = O=C(O)[C@@H](CC(=O)*)SCc1ccccc1; X69 = O=C(O)[C@@H](CC(=O)*)Sc1ccccc1; X9 = O=C(O)C(CC(=O)*)Sc1ccc2ccccc2c1; Suc = O=C(CCC(=O)[*:2])[*:1]; Bz = O=C(c1ccccc1)*

Target: T1, NAD-dependent protein deacylase sirtuin-5, mitochondrial (Homo sapiens, UniProt Q9NXA8)
Assay: Competitive inhibition of human recombinant N-terminal Strep2-tagged SIRT5 expressed in Escherichia coli BL21 (DE3) using Abz-GVLK(glutaryl)AY(NO2)GV-NH2 as substrate in presence of NAD+ by fluorescence assay
Method in brief: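 Continuous trypsin-coupled fluorescence assay at 37°C: 10 nM SIRT5, 500 µM NAD+, 500 nM trypsin, 5% DMSO, 0.025-5 µM substrate, 0.01-20 µM inhibitor. Buffer: 20 mM Tris, 150 mM NaCl, 5 mM MgCl2, pH 7.8. Excitation 320 nm, emission 420 nm. Measured in duplicate; IC50 determined at 0.03 µM substrate by log(inhibitor) vs normalized response fit.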

T1 sequence (Q9NXA8 whole entry): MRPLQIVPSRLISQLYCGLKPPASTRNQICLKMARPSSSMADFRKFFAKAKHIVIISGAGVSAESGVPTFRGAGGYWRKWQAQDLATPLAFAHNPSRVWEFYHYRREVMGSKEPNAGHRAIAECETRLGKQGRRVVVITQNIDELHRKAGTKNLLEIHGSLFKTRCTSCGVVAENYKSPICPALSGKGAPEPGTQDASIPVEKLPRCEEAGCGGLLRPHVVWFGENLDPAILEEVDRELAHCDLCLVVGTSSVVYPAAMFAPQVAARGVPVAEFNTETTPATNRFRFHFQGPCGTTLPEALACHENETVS

Compound	Ki [nM]
CC(C)C[C@H](NC(=O)[C@@H](NC(=O)CNC(=O)CCC(=O)NCCCOCCOCCOCCCNC(=O)CCCC[C@@H]1SC[C@@H]2NC(=O)N[C@@H]21)C(C)C)C(=O)N[C@@H](CCCCNC(=O)CC(Sc1ccc2ccccc2c1)C(=O)O)C(=O)N[C@@H](CCC(=O)O)C(=O)N[C@@H](Cc1ccc(O)cc1)C(=O)NCC(=O)N[C@H](C(N)=O)C(C)C (stereo partly specified) ({X2-Suc}-GVLK(X9)EYGV-NH2)	83.2

Target: T1, NAD-dependent protein deacylase sirtuin-5, mitochondrial
Assay: Inhibition of human recombinant N-terminal Strep2-tagged SIRT5 expressed in Escherichia coli BL21 (DE3) using Abz-GVLK(glutaryl)AY(NO2)GV-NH2 as substrate in presence of NAD+ by fluorescence assay

Compound	IC50 [nM]
CC(C)C[C@H](NC(=O)[C@@H](NC(=O)CNC(=O)c1ccccc1)C(C)C)C(=O)N[C@@H](CCCCNC(=O)C[C@@H](Sc1ccc(Cl)cc1Cl)C(=O)O)C(=O)N[C@@H](CCC(=O)O)C(=O)N[C@@H](Cc1ccc(O)cc1)C(=O)NCC(=O)N[C@H](C(N)=O)C(C)C (Bz-GVLK(X55)EYGV-NH2)	2010
Cc1cc(C)c(CS[C@H](CC(=O)NCCCC[C@H](NC(=O)[C@H](CC(C)C)NC(=O)[C@@H](NC(=O)CNC(=O)c2ccccc2)C(C)C)C(=O)N[C@@H](CCC(=O)O)C(=O)N[C@@H](Cc2ccc(O)cc2)C(=O)NCC(=O)N[C@H](C(N)=O)C(C)C)C(=O)O)c(C)c1 (Bz-GVLK(X56)EYGV-NH2)	631
CC(C)C[C@H](NC(=O)[C@@H](NC(=O)CNC(=O)c1ccccc1)C(C)C)C(=O)N[C@@H](CCCCNC(=O)C[C@@H](Sc1ccc(Cl)cc1)C(=O)O)C(=O)N[C@@H](CCC(=O)O)C(=O)N[C@@H](Cc1ccc(O)cc1)C(=O)NCC(=O)N[C@H](C(N)=O)C(C)C (Bz-GVLK(X57)EYGV-NH2)	1610
CC(C)C[C@H](NC(=O)[C@@H](NC(=O)CNC(=O)c1ccccc1)C(C)C)C(=O)N[C@@H](CCCCNC(=O)C[C@@H](Sc1cccc(Cl)c1Cl)C(=O)O)C(=O)N[C@@H](CCC(=O)O)C(=O)N[C@@H](Cc1ccc(O)cc1)C(=O)NCC(=O)N[C@H](C(N)=O)C(C)C (Bz-GVLK(X58)EYGV-NH2)	3390
CC(C)C[C@H](NC(=O)[C@@H](NC(=O)CNC(=O)c1ccccc1)C(C)C)C(=O)N[C@@H](CCCCNC(=O)C[C@@H](SCc1ccc(Cl)cc1)C(=O)O)C(=O)N[C@@H](CCC(=O)O)C(=O)N[C@@H](Cc1ccc(O)cc1)C(=O)NCC(=O)N[C@H](C(N)=O)C(C)C (Bz-GVLK(X59)EYGV-NH2)	1020
CC(C)C[C@H](NC(=O)[C@@H](NC(=O)CNC(=O)c1ccccc1)C(C)C)C(=O)N[C@@H](CCCCNC(=O)C[C@@H](SCc1ccccc1)C(=O)O)C(=O)N[C@@H](CCC(=O)O)C(=O)N[C@@H](Cc1ccc(O)cc1)C(=O)NCC(=O)N[C@H](C(N)=O)C(C)C (Bz-GVLK(X60)EYGV-NH2)	644
CC(C)C[C@H](NC(=O)[C@@H](NC(=O)CNC(=O)c1ccccc1)C(C)C)C(=O)N[C@@H](CCCCNC(=O)C[C@@H](Sc1cccc(Cl)c1)C(=O)O)C(=O)N[C@@H](CCC(=O)O)C(=O)N[C@@H](Cc1ccc(O)cc1)C(=O)NCC(=O)N[C@H](C(N)=O)C(C)C (Bz-GVLK(X61)EYGV-NH2)	1380
Cc1cc(C)c(CS[C@@H](CC(=O)NCCCC[C@H](NC(=O)[C@H](CC(C)C)NC(=O)[C@@H](NC(=O)CNC(=O)c2ccccc2)C(C)C)C(=O)N[C@@H](CCC(=O)O)C(=O)N[C@@H](Cc2ccc(O)cc2)C(=O)NCC(=O)N[C@H](C(N)=O)C(C)C)C(=O)O)c(C)c1 (Bz-GVLK(X62)EYGV-NH2)	5200
CC(C)C[C@H](NC(=O)[C@@H](NC(=O)CNC(=O)c1ccccc1)C(C)C)C(=O)N[C@@H](CCCCNC(=O)C[C@@H](SCc1ccc(Cl)c(Cl)c1)C(=O)O)C(=O)N[C@@H](CCC(=O)O)C(=O)N[C@@H](Cc1ccc(O)cc1)C(=O)NCC(=O)N[C@H](C(N)=O)C(C)C (Bz-GVLK(X63)EYGV-NH2)	780
CC(C)C[C@H](NC(=O)[C@@H](NC(=O)CNC(=O)c1ccccc1)C(C)C)C(=O)N[C@@H](CCCCNC(=O)C[C@H](Sc1c(Cl)cccc1Cl)C(=O)O)C(=O)N[C@@H](CCC(=O)O)C(=O)N[C@@H](Cc1ccc(O)cc1)C(=O)NCC(=O)N[C@H](C(N)=O)C(C)C (Bz-GVLK(X64)EYGV-NH2)	577
CC(C)C[C@H](NC(=O)[C@@H](NC(=O)CNC(=O)c1ccccc1)C(C)C)C(=O)N[C@@H](CCCCNC(=O)C[C@H](SCc1cccc([N+](=O)[O-])c1)C(=O)O)C(=O)N[C@@H](CCC(=O)O)C(=O)N[C@@H](Cc1ccc(O)cc1)C(=O)NCC(=O)N[C@H](C(N)=O)C(C)C (Bz-GVLK(X65)EYGV-NH2)	2710
COc1ccc(CS[C@@H](CC(=O)NCCCC[C@H](NC(=O)[C@H](CC(C)C)NC(=O)[C@@H](NC(=O)CNC(=O)c2ccccc2)C(C)C)C(=O)N[C@@H](CCC(=O)O)C(=O)N[C@@H](Cc2ccc(O)cc2)C(=O)NCC(=O)N[C@H](C(N)=O)C(C)C)C(=O)O)cc1 (Bz-GVLK(X66)EYGV-NH2)	1050
Cc1ccc(S[C@H](CC(=O)NCCCC[C@H](NC(=O)[C@H](CC(C)C)NC(=O)[C@@H](NC(=O)CNC(=O)c2ccccc2)C(C)C)C(=O)N[C@@H](CCC(=O)O)C(=O)N[C@@H](Cc2ccc(O)cc2)C(=O)NCC(=O)N[C@H](C(N)=O)C(C)C)C(=O)O)cc1C (Bz-GVLK(X68)EYGV-NH2)	1260
CC(C)C[C@H](NC(=O)[C@@H](NC(=O)CNC(=O)c1ccccc1)C(C)C)C(=O)N[C@@H](CCCCNC(=O)C[C@@H](Sc1ccccc1)C(=O)O)C(=O)N[C@@H](CCC(=O)O)C(=O)N[C@@H](Cc1ccc(O)cc1)C(=O)NCC(=O)N[C@H](C(N)=O)C(C)C (Bz-GVLK(X69)EYGV-NH2)	1800
CC(C)C[C@H](NC(=O)[C@@H](NC(=O)CNC(=O)c1ccccc1)C(C)C)C(=O)N[C@@H](CCCCNC(=O)C[C@H](Sc1cccc(Cl)c1)C(=O)O)C(=O)N[C@@H](CCC(=O)O)C(=O)N[C@@H](Cc1ccc(O)cc1)C(=O)NCC(=O)N[C@H](C(N)=O)C(C)C (Bz-GVLK(X70)EYGV-NH2)	120
CC(C)C[C@H](NC(=O)[C@@H](NC(=O)CNC(=O)c1ccccc1)C(C)C)C(=O)N[C@@H](CCCCNC(=O)C[C@@H](SCc1cccc(C(F)(F)F)c1)C(=O)O)C(=O)N[C@@H](CCC(=O)O)C(=O)N[C@@H](Cc1ccc(O)cc1)C(=O)NCC(=O)N[C@H](C(N)=O)C(C)C (Bz-GVLK(X71)EYGV-NH2)	1150
CC(C)C[C@H](NC(=O)[C@@H](NC(=O)CNC(=O)c1ccccc1)C(C)C)C(=O)N[C@@H](CCCCNC(=O)C[C@@H](SCc1cccc2ccccc12)C(=O)O)C(=O)N[C@@H](CCC(=O)O)C(=O)N[C@@H](Cc1ccc(O)cc1)C(=O)NCC(=O)N[C@H](C(N)=O)C(C)C (Bz-GVLK(X72)EYGV-NH2)	207
CC(C)C[C@H](NC(=O)[C@@H](NC(=O)CNC(=O)c1ccccc1)C(C)C)C(=O)N[C@@H](CCCCNC(=O)C[C@H](SCc1ccccc1Cl)C(=O)O)C(=O)N[C@@H](CCC(=O)O)C(=O)N[C@@H](Cc1ccc(O)cc1)C(=O)NCC(=O)N[C@H](C(N)=O)C(C)C (Bz-GVLK(X73)EYGV-NH2)	533
CC(C)C[C@H](NC(=O)[C@@H](NC(=O)CNC(=O)c1ccccc1)C(C)C)C(=O)N[C@@H](CCCCNC(=O)C[C@@H](SCc1ccc(Cl)cc1Cl)C(=O)O)C(=O)N[C@@H](CCC(=O)O)C(=O)N[C@@H](Cc1ccc(O)cc1)C(=O)NCC(=O)N[C@H](C(N)=O)C(C)C (Bz-GVLK(X74)EYGV-NH2)	432
CC(C)C[C@H](NC(=O)[C@@H](NC(=O)CNC(=O)CCC(=O)NCCCOCCOCCOCCCNC(=O)CCCC[C@@H]1SC[C@@H]2NC(=O)N[C@@H]21)C(C)C)C(=O)N[C@@H](CCCCNC(=O)CC(Sc1ccc2ccccc2c1)C(=O)O)C(=O)N[C@@H](CCC(=O)O)C(=O)N[C@@H](Cc1ccc(O)cc1)C(=O)NCC(=O)N[C@H](C(N)=O)C(C)C (stereo partly specified) ({X2-Suc}-GVLK(X9)EYGV-NH2)	91.1
